Results taken from ChEMBL document CHEMBL1142866, “Synthesis and preliminary evaluation of 18F- or 11C-labeled bicyclic nucleoside analogues as potential probes for imaging varicella-zoster virus thymidine kinase gene expression using positron emission tomography” (J Med Chem, 2007).

Legend:
Lung [1] = experiment: Biodistribution in lung of NMRI mouse assessed as standard uptake value after 2 mins; assay type: ADME, organism-based; conditions: in vivo
Heart [2] = experiment: Biodistribution in heart of NMRI mouse assessed as standard uptake value after 2 mins; assay type: ADME, organism-based; conditions: in vivo
Brain [3] = experiment: Biodistribution in brain of NMRI mouse assessed as standard uptake value after 2 mins; assay type: ADME, organism-based; conditions: in vivo
Blood [4] = experiment: Biodistribution in blood of NMRI mouse assessed as standard uptake value after 2 mins; assay type: ADME, organism-based; conditions: in vivo
Kidney [5] = experiment: Biodistribution in kidney of NMRI mouse assessed as standard uptake value after 60 mins; assay type: ADME, organism-based; conditions: in vivo, 1 h
Liver [6] = experiment: Biodistribution in liver of NMRI mouse assessed as standard uptake value after 60 mins; assay type: ADME, organism-based; conditions: in vivo, 1 h
[7] = Biodistribution in spleen/pancreas of NMRI mouse assessed as standard uptake value after 60 mins; assay type: ADME, organism-based; conditions: in vivo, 1 h
Intestine [8] = experiment: Biodistribution in intestine of NMRI mouse after 2 mins; assay type: ADME, organism-based; conditions: in vivo
In short: (§1)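 Male NMRI mice (30-40 g) under ketamine/xylazine i.p. anesthesia received 0.1 mL of HPLC-purified 18F tracer (0.1 mCi/mL) or 11C tracer (1 mCi/mL) in water for injection via tail vein. Killed by decapitation at 2 or 60 min (n = 3 per time). Blood, organs and carcass weighed and gamma-counted. %ID = organ cpm/total cpm recovered. Blood mass taken as 7% of body mass. Mean ± SD.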

Brain [9] = experiment: Biodistribution in brain of NMRI mouse after 2 mins; assay type: ADME, organism-based; conditions: in vivo; in short: as §1
Blood [10] = experiment: Biodistribution in blood of NMRI mouse after 2 mins; assay type: ADME, organism-based; conditions: in vivo; in short: as §1
[11] = Biodistribution in carcass of NMRI mouse after 2 mins; assay type: ADME, organism-based; conditions: in vivo; in short: as §1
[12] = Biodistribution in urine of NMRI mouse after 60 mins; assay type: ADME, organism-based; conditions: in vivo, 1 h; in short: as §1
Kidney [13] = experiment: Biodistribution in kidney of NMRI mouse after 60 mins; assay type: ADME, organism-based; conditions: in vivo, 1 h; in short: as §1
Liver [14] = experiment: Biodistribution in liver of NMRI mouse after 60 mins; assay type: ADME, organism-based; conditions: in vivo, 1 h; in short: as §1
[15] = Biodistribution in spleen/pancreas of NMRI mouse after 60 mins; assay type: ADME, organism-based; conditions: in vivo, 1 h; in short: as §1
Lung [16] = experiment: Biodistribution in lung of NMRI mouse after 60 mins; assay type: ADME, organism-based; conditions: in vivo, 1 h; in short: as §1
Heart [17] = experiment: Biodistribution in heart of NMRI mouse after 60 mins; assay type: ADME, organism-based; conditions: in vivo, 1 h; in short: as §1
Intestine [18] = experiment: Biodistribution in intestine of NMRI mouse after 60 mins; assay type: ADME, organism-based; conditions: in vivo, 1 h; in short: as §1
Brain [19] = experiment: Biodistribution in brain of NMRI mouse after 60 mins; assay type: ADME, organism-based; conditions: in vivo, 1 h; in short: as §1
Blood [20] = experiment: Biodistribution in blood of NMRI mouse after 60 mins; assay type: ADME, organism-based; conditions: in vivo, 1 h; in short: as §1
[21] = Biodistribution in carcass of NMRI mouse after 60 mins; assay type: ADME, organism-based; conditions: in vivo, 1 h; in short: as §1
Kidney [22] = experiment: Biodistribution in kidney of NMRI mouse assessed as standard uptake value after 2 mins; assay type: ADME, organism-based; conditions: in vivo
Liver [23] = experiment: Biodistribution in liver of NMRI mouse assessed as standard uptake value after 2 mins; assay type: ADME, organism-based; conditions: in vivo
[24] = Biodistribution in spleen/pancreas of NMRI mouse assessed as standard uptake value after 2 mins; assay type: ADME, organism-based; conditions: in vivo
Lung [25] = experiment: Biodistribution in lung of NMRI mouse assessed as standard uptake value after 60 mins; assay type: ADME, organism-based; conditions: in vivo, 1 h
Heart [26] = experiment: Biodistribution in heart of NMRI mouse assessed as standard uptake value after 60 mins; assay type: ADME, organism-based; conditions: in vivo, 1 h
Brain [27] = experiment: Biodistribution in brain of NMRI mouse assessed as standard uptake value after 60 mins; assay type: ADME, organism-based; conditions: in vivo, 1 h
Blood [28] = experiment: Biodistribution in blood of NMRI mouse assessed as standard uptake value after 60 mins; assay type: ADME, organism-based; conditions: in vivo, 1 h
[29] = Partition coefficient, log P at pH 7.4; assay type: physicochemical; conditions: octanol/water
In short: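 HPLC-purified radiotracer partitioned between 1-octanol and 0.025 M phosphate buffer pH 7.4. Vortexed 2 min at room temperature, centrifuged 5 min, aliquots of both phases gamma-counted. P = octanol cpm/buffer cpm after density and mass correction; n = 6.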

[30] = Drug uptake in human 293T cells transduced with LacZ gene after 1 hr; assay type: ADME, cell-based; conditions: hek-293t
In short: (§2)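 Lentivirally transduced 293T cells (VZV-tk or LacZ control) plated in triplicate at 200 000 cells/well. After 24 h, 0.25 mL fresh medium with 5 µCi of the 18F tracer (3 h) or 30 µCi of the 11C tracer (1 h) added; 37 °C, 5% CO2. Cells washed thrice with ice-cold PBS, lysed, gamma-counted. Uptake given as % total radioactivity per mg protein (Bio-Rad assay); n = 3, unpaired two-sided t-test.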

[31] = Drug uptake in human 293T cells transduced with VZV-tk gene after 1 hr; assay type: ADME, cell-based; conditions: hek-293t; in short: as §2
Plasma [32] = experiment: Metabolic stability in mouse plasma assessed as radioactivity after 2 mins; assay type: ADME, cell-free
In short: (§3)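 Normal mice given 0.35-0.4 mCi of 11C tracer i.v. and decapitated at 2 or 30 min (plasma; one mouse per time) or 30/60 min (urine). EDTA plasma separated by centrifugation; urine used untreated. Samples spiked with authentic compound and run on Oasis HLB in series with C18, eluted with 0.05 M ammonium acetate/acetonitrile 70:30 at 1 mL/min. 1-mL fractions gamma-counted; intact tracer taken as % recovered radioactivity.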

[33] = Biodistribution in urine of NMRI mouse after 2 mins; assay type: ADME, organism-based; conditions: in vivo; in short: as §1
Kidney [34] = experiment: Biodistribution in kidney of NMRI mouse after 2 mins; assay type: ADME, organism-based; conditions: in vivo; in short: as §1
Liver [35] = experiment: Biodistribution in liver of NMRI mouse after 2 mins; assay type: ADME, organism-based; conditions: in vivo; in short: as §1
[36] = Biodistribution in spleen/pancreas of NMRI mouse after 2 mins; assay type: ADME, organism-based; conditions: in vivo; in short: as §1
Lung [37] = experiment: Biodistribution in lung of NMRI mouse after 2 mins; assay type: ADME, organism-based; conditions: in vivo; in short: as §1
Heart [38] = experiment: Biodistribution in heart of NMRI mouse after 2 mins; assay type: ADME, organism-based; conditions: in vivo; in short: as §1
Plasma [39] = experiment: Metabolic stability in mouse plasma assessed as radioactivity after 30 mins; assay type: ADME, cell-free; conditions: 0.5 h; in short: as §3
[40] = Metabolic stability in mouse urine after 30 mins; assay type: ADME, tissue-based; conditions: read-out: Stability; in short: as §3
[41] = Metabolic stability in mouse urine after 60 mins; assay type: ADME, tissue-based; conditions: read-out: Stability; in short: as §3
[42] = Ratio of drug uptake in LV-VZVTK-1-P transduced cells to LV-LacZ-I-P transduced 293T cells after 1 hr; assay type: ADME, cell-based; conditions: human
In short: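 Lentivirally transduced 293T cells (VZV-tk or LacZ control), plated in triplicate at 200 000 cells/well. After 24 h, given fresh medium with 30 µCi HPLC-purified 11C-labelled tracer per well, then 1 h at 37 °C in 5% CO2. Washed thrice in ice-cold PBS, lysed, gamma-counted, normalized to Bio-Rad protein (% total radioactivity/mg protein). VZV-tk/LacZ ratio, n = 3, unpaired Student t-test.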

[43] = Inhibition of recombinant VZV TK assessed as [CH3-H3]dThd phosphorylation; set-up: species or system Human alphaherpesvirus 3
In short: (§4)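 Purified recombinant VZV TK (7.75 ng), HSV-1 TK (226 ng) or cytosolic TK-1 (455 ng). Buffer: 50 mM Tris-HCl pH 8.0, 2.5 mM MgCl2, 10 mM DTT, 2.5 mM ATP, 1.0 mg/mL BSA, 10 mM NaF, 1 µM [CH3-3H]dThd final. Incubated 30 min at 37 °C (linear range) with graded compound concentrations. Product caught on DE-81 disks, washed, scintillation-counted. IC50 is 50% inhibition of dThd phosphorylation.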

Thymidine kinase = molecular target: T1, Thymidine kinase (Human alphaherpesvirus 1, UniProt Q9QNF7); experiment: Inhibition of recombinant HSV-1 TK assessed as [CH3-H3]dThd phosphorylation; in short: as §4
T1 sequence (Q9QNF7 whole entry): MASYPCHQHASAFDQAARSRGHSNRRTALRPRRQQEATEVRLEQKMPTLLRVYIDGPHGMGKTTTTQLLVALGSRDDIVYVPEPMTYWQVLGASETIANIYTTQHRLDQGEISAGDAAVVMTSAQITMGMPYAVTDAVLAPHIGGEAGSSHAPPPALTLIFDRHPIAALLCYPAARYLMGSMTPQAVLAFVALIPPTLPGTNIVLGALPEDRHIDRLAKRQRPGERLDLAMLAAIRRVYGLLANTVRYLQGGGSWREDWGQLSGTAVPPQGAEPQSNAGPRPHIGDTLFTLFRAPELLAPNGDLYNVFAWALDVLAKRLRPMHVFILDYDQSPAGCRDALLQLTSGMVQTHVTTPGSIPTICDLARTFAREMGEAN

[44] = molecular target: T2, Thymidine kinase, cytosolic (Homo sapiens, UniProt P04183); experiment: Inhibition of recombinant cytosolic TK-1 assessed as [CH3-H3]dThd phosphorylation; in short: as §4
T2 sequence (P04183 whole entry): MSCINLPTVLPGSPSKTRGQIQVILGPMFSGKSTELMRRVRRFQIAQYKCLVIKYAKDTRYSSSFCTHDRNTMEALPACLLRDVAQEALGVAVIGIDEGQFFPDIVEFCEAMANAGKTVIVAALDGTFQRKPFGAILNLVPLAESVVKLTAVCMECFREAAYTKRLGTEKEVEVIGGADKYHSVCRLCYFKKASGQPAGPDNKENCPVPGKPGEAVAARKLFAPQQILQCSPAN

OST [45] = experiment: Cytotoxicity against OST cells expressing VZV TK; assay type: cell-based; conditions: human
In short: (§5)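 OST TK- control cells and OST TK- cells expressing HSV-1 TK or VZV TK were cultured 5 days with graded compound concentrations. Cells were then trypsinized and counted on a Coulter counter. CC50 is the concentration in µM that reduces cell number by 50%.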

OST [46] = experiment: Cytotoxicity against OST cells expressing HSV1 TK; assay type: cell-based; conditions: human; in short: as §5

[11CH3]Oc1cccc(-c2cc3cn([C@H]4C[C@H](O)[C@@H](CO)O4)c(=O)nc3o2)c1
Drug uptake (Lung [1]): 1
Drug uptake (Heart [2]): 1
Drug uptake (Brain [3]): 0.1
Drug uptake (Blood [4]): 0.8
Drug uptake (Kidney [5]): 0.2
Drug uptake (Liver [6]): 0.7
Drug uptake [7]: 0.1
Drug uptake (Intestine [8]): 25.6 %ID
Drug uptake (Brain [9]): 0 %ID
Drug uptake (Blood [10]): 5.4 %ID
Drug uptake [11]: 25.3 %ID
Drug uptake [12]: 28.2 %ID
Drug uptake (Kidney [13]): 0.3 %ID
Drug uptake (Liver [14]): 3.7 %ID
Drug uptake [15]: 0.1 %ID
Drug uptake (Lung [16]): 0 %ID
Drug uptake (Heart [17]): 0 %ID
Drug uptake (Intestine [18]): 63.7 %ID
Drug uptake (Brain [19]): 0 %ID
Drug uptake (Blood [20]): 0.2 %ID
Drug uptake [21]: 3.5 %ID
Drug uptake (Kidney [22]): 12.4
Drug uptake (Liver [23]): 3.7
Drug uptake [24]: 2.7
Drug uptake (Lung [25]): 0
Drug uptake (Heart [26]): 0
Drug uptake (Brain [27]): 0
Drug uptake (Blood [28]): 0
logD [29]: 1.27
Drug uptake [30]: 0.24%
Drug uptake [31]: 12.8%
Stability (Plasma [32]): 98%
Drug uptake [33]: 0.2 %ID
Drug uptake (Kidney [34]): 21.7 %ID
Drug uptake (Liver [35]): 21.3 %ID
Drug uptake [36]: 2.4 %ID
Drug uptake (Lung [37]): 0.7 %ID
Drug uptake (Heart [38]): 0.5 %ID
Stability (Plasma [39]): 80%
remaining at 0.5 h [40]: 90%
remaining at 1 h [41]: 90%
Ratio [42]: 53

O=c1nc2oc(-c3cccc(O)c3)cc2cn1[C@H]1C[C@H](O)[C@@H](CO)O1
IC50 [43]: 2.6 µM
IC50 (Thymidine kinase): > 500 µM
IC50 [44]: > 500 µM
Activity (OST [45]): Not Active
Activity (OST [46]): Not Active

COc1cccc(-c2cc3cn([C@H]4C[C@H](O)[C@@H](CO)O4)c(=O)nc3o2)c1
IC50 [43]: 4.8 µM
IC50 (Thymidine kinase): > 500 µM
IC50 [44]: > 500 µM
Activity (OST [45]): Not Active
Activity (OST [46]): Not Active

Nc1nc2c(ncn2CCC(CO)CF)c(=O)[nH]1 (stereo not drawn)
IC50 (Thymidine kinase): 9 µM

O=c1nc2oc(-c3cccc(OCCF)c3)cc2cn1[C@H]1C[C@H](O)[C@@H](CO)O1
IC50 [43]: 53 µM
IC50 (Thymidine kinase): > 500 µM
IC50 [44]: > 500 µM
Activity (OST [45]): Not Active
Activity (OST [46]): Not Active
